Test results from ChEMBL document CHEMBL5126648, “Charting the Chemical Space of Acrylamide-Based Inhibitors of zDHHC20” (ACS Med Chem Lett, 2022).
Activity calls are given as the source filed them. The rule behind the calls is not given here.

Experiments:
[1] = target: T1, Palmitoyltransferase ZDHHC20 (Homo sapiens) (UniProt Q5W0Z9); test: Binding affinity to human myc-His6-tagged zDHHC20 expressed in HEK293T cells at 1 uM measured after 1 hr by TAMRA-azide-labelled in-gel fluorescence analysis; type: cell-based
T1 sequence (whole entry): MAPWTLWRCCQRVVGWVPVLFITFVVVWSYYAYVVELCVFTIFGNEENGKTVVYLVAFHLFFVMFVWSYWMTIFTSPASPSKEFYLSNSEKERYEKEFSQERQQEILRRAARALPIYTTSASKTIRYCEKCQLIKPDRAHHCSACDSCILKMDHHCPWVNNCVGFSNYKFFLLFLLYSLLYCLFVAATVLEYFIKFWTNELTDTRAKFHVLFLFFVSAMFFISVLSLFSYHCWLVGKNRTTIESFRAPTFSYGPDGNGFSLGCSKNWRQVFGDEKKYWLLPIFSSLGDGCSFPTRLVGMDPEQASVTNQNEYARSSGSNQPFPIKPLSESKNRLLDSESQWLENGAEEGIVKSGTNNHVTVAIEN
Procedure, shortened: (§1)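 Myc-tagged enzyme overexpressed in HEK293T cells; cells treated with probe at 1 μM for 1 h. Lysates then clicked to TAMRA-azide, proteins resolved by SDS-PAGE and read by in-gel fluorescence. Expression checked by anti-myc Western blot. n = 2.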

[2] = target: T2, Palmitoyltransferase ZDHHC20 (Homo sapiens, UniProt Q5W0Z9); test: Inhibition of human myc-His6-tagged zDHHC20 expressed in HEK293T cells using 5-FAM-GTQGCMGLPCVVM-COOH as substrate preincubated for 1 hr followed by substrate addition and measured at 1 min interval for 2 hrs in presence of palmitoyl-CoA by fluorescence polarization assay
T2 sequence (Q5W0Z9 whole entry): T1 sequence (whole entry)
Procedure, shortened: (§2)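 Purified zDHHC20 run in the acyl-cLIP assay, an earlier adaptation by the same group. Enzyme-mediated acylation of a peptide is read as polarized fluorescence.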

[3] = target: T3, Palmitoyltransferase ZDHHC2 (Homo sapiens) (UniProt Q9UIJ5); test: Inhibition of human myc-His6-tagged zDHHC2 expressed in HEK293T cells at 10 uM using 5-FAM-GTQGCMGLPCVVM-COOH as substrate preincubated for 30 mins followed by substrate addition and measured at 1 min interval for 2 hrs in presence of palmitoyl-CoA by fluorescence polarization assay; conditions: time 150.0 min
T3 sequence (whole entry): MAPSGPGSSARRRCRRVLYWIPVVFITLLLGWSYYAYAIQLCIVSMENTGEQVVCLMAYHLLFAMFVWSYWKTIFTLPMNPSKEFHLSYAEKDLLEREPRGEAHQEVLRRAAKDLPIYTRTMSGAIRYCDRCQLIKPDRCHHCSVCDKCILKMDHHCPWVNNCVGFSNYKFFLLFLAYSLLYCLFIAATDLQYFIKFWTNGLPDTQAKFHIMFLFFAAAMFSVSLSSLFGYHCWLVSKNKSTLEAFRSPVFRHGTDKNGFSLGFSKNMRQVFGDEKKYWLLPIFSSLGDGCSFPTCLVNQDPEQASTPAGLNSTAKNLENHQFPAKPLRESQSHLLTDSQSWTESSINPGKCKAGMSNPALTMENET

[4] = target: T3, Palmitoyltransferase ZDHHC2 (Homo sapiens); test: Binding affinity to human myc-His6-tagged zDHHC2 expressed in HEK293T cells at 1 uM measured after 1 hr by TAMRA-azide-labelled in-gel fluorescence analysis; type: cell-based; procedure, shortened: as §1
[5] = target: T1, Palmitoyltransferase ZDHHC20 (Homo sapiens); test: Inhibition of human myc-His6-tagged zDHHC20 expressed in HEK293T cells at 10 uM using 5-FAM-GTQGCMGLPCVVM-COOH as substrate preincubated for 1 hr followed by substrate addition and measured at 1 min interval for 2 hrs in presence of palmitoyl-CoA by fluorescence polarization assay; conditions: time 3.0 hrs; procedure, shortened: as §2
[6] = Lipophilicity, log P of compound; type: physicochemical; conditions: octanol/water
[7] = target: T4, Palmitoyltransferase ZDHHC2 (Homo sapiens, UniProt Q9UIJ5); test: Inhibition of human myc-His6-tagged zDHHC2 expressed in HEK293T cells using 5-FAM-GTQGCMGLPCVVM-COOH as substrate preincubated for 30 mins followed by substrate addition and measured at 1 min interval for 2 hrs in presence of palmitoyl-CoA by fluorescence polarization assay
T4 sequence (Q9UIJ5 whole entry): T3 sequence (whole entry)

Row | SMILES | IC50 [2] | logP [6] | IC50 [7] | other results
1 | CCCCCCCCCCCCCCNC(=O)/C=C\C(=O)OCc1cn(CCOCCOCCOCCO)nn1 |  | 4.55 |  | inhibition [5]: Active
2 | C#CCN(CCCCCCCCCCCCCC)C(=O)C=C |  |  |  | Activity [1]: Active; Activity [4]: Active
3 | CCCCCCCCCCCCCCN(CC#N)C(=O)/C=C\C(=O)O | 3.45 µM |  |  | 
4 | C#CCOC(=O)/C=C/C(=O)NCCCCCCCCCCCCCC |  |  |  | Activity [1]: Active; Activity [4]: Active
5 | C=CC(=O)N(CC#N)CCOCCCCCCCCCCC | 1.97 µM | 4.1 |  | inhibition [3]: Active
6 | CCCCCCCCCCCCCCC(Br)C(=O)O (centres undefined) | 5.55 µM |  | 2.02 µM | 
7 | CCCCCCCCCCCCCCNC(=O)/C=C\C(=O)OC |  |  |  | inhibition [5]: Active
8 | CCCCCCCCCCCCCCNC(=O)/C=C\C(=O)OCc1cn(CCCNC(=O)CCNC(=O)[C@H](O)C(C)(C)CO)nn1 | 9.73 µM | 3.33 |  | 
9 | CCCCCCCCCCCCCCNC(=O)/C=C\C(=O)Oc1ccccc1 |  |  | 2.02 µM | inhibition [5]: 50%
10 | C=CC(=O)N(CC#N)CCCCCCCCCCCCCC | 1.35 µM | 5.48 | 0.59 µM | inhibition [3]: Active

Continued, in another order:

Row | IC50 [2] | logP [6] | IC50 [7] | SMILES | other results
11 | 3.43 µM |  |  | C#CCOC(=O)/C=C\C(=O)NCCCCCCCCCCCCCC | Activity [1]: Active; inhibition [3]: Active; Activity [4]: Active
12 | 21.4 µM |  | 59.9 µM | C=CC(=O)NCCCCCCCCCCCCCC | 
13 | 2.87 µM |  | 2.66 µM | CCCCCCCCCCCCCCNC(=O)/C=C\C(=O)OCC#N | 
